ChEMBL document CHEMBL1125849, “Synthesis of the 2-amino-4-phosphonobutanoic acid analogues (E)- and (Z)-2-amino-2,3-methano-4-phosphonobutanoic acid and their evaluation as inhibitors of hippocampal excitatory neurotransmission” (J Med Chem, 1991)

Key:
Assay type in all cases: functional
[1] = Ratio is IC50 vales of medial perforant path (MPP) to that of lateral perforant path (LPP)
Procedure, shortened: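 Ratio of MPP to LPP IC50 values from rat hippocampal slice field-potential recordings. Dentate molecular layer recorded, middle third (MPP) and outer third (LPP), at 34 °C. Concentration doubled every 4 min. Each IC50 is a weighted mean taken from fractional-response versus log-concentration curves.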

Rattus norvegicus [2] = species: Rattus norvegicus; test: Inhibitory activity against Hippocampal Excitatory Neurotransmission using lateral perforant path (LPP)in rat hippocamapl slice Tested as racemic mixtures
Procedure, shortened: (§1)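 Rat transverse hippocampal slices (450 μm) from urethane-anesthetized animals, held in oxygenated bicarbonate medium, pH 7.4. Recording in a microperfusion chamber at 34 °C. Field potentials in the dentate molecular layer: outer third for LPP, middle third for MPP. Placement checked with L-AP4. Drug started at threshold and doubled every 4 min. IC50 taken from fractional response versus log concentration, as a weighted mean.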

Rattus norvegicus [3] = species: Rattus norvegicus; test: Inhibitory activity against Hippocampal Excitatory Neurotransmission using medial perforant path (MPP) in rat hippocamapl slice Tested as racemic mixtures; procedure, shortened: as §1
[4] = Rattus norvegicus, Perforant path

SMILES | Ratio [1] | IC50 (Rattus norvegicus [2]; [4]) [µM] | IC50 (Rattus norvegicus [3]; [4]) [µM] | IC50 (Rattus norvegicus [3]) [µM] | IC50 (Rattus norvegicus [2]) [µM]
N[C@@H](CCP(=O)(O)O)C(=O)O | 18 | – | – | – | –
N[C@]1(C(=O)O)CC[C@@H](P(=O)(O)O)C1 | 2.5 | 960 | 2400 | – | –
NC1(C(=O)O)CC1CP(=O)(O)O (stereo in doubt; 6) | 4.8 | 17 | – | 81 | –
NC1(C(=O)O)CC1CP(=O)(O)O (stereo in doubt; 5) | 88 | – | – | 1580 | 18
N[C@]1(C(=O)O)CC[C@H](P(=O)(O)O)C1 | 31 | 130 | 1850 | – | –
